Laboratory results reported in ChEMBL document CHEMBL1133751, “Design, synthesis, and biological evaluation of tricyclic nucleosides (dimensional probes) as analogues of certain antiviral polyhalogenated benzimidazole ribonucleosides” (J Med Chem, 2000).

Columns and labels:
HFF [1] = test: Antiviral activity against towne strain HCMV was determined by yield reduction assay in duplicate wells using HFF cells; assay type: functional; conditions: Homo sapiens
Summary of the method: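 HFF cells plated in 96-well dishes and incubated overnight. Inoculated with Towne HCMV at MOI 0.5–1 PFU/cell, then drug added, in duplicate wells. Progeny virus yield measured. IC90 from the linear portion of log–log regression of yield versus drug concentration.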

HFF [2] = test: Antiviral activity against towne strain HCMV was determined by plaque reduction assay in duplicate wells using HFF cells; assay type: functional, cell-based; conditions: Homo sapiens
Summary of the method: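 HFF monolayers in 24-well dishes infected with about 100 PFU Towne HCMV (plaque-purified isolate P0) per cm2. Compounds in growth medium added to duplicate wells at 4–8 concentrations. Plaques scored. IC50 from linear regression of percent inhibition against log drug concentration.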

[3] = Compound was tested for the inhibition of KB cell growth in quadruplicate wells; assay type: functional, cell-based; conditions: Homo sapiens
Summary of the method: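 KB cells grown through two population doublings with compound in quadruplicate wells. Growth quantified by crystal violet staining and spectrophotometric reading of eluted dye. IC50 from linear regression of percent inhibition against log concentration.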

Human alphaherpesvirus 1 = test: Antiviral activity against HSV-1 (herpes simplex virus), determined by ELISA in quadruplicate wells using BSC-1 cells; assay type: functional, organism-based; conditions: Human alphaherpesvirus 1, BSC-1
Summary of the method: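 KOS strain HSV-1 at 100 PFU/well added with selected drug concentrations in quadruplicate to 96-well dishes seeded with 10 000 BSC-1 cells/well and incubated overnight. Virus detected by ELISA. IC50 from linear regression of percent inhibition vs log concentration. Average of 2–3 separate experiments.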

HFF [4] = test: Visual cytotoxicity against stationary human foreskin fibroblasts (HFF) cells at the time of HCMV plaque enumeration; assay type: functional, cell-based
Summary of the method: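 Stationary HFF monolayers in the uninfected wells of the HCMV plaque assay inspected microscopically for cytotoxicity. Compounds in growth medium at 4–8 concentrations. IC50 from linear regression of percent inhibition against log concentration.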

OC[C@H]1O[C@@H](n2c(Cl)nc3cc(Cl)c(Cl)cc32)[C@H](O)[C@@H]1O
IC90 (HFF [1]): 1.4 µM | IC50 (HFF [2]): 2.9 µM | IC50 [3]: 210 µM

OC[C@H]1OC(n2c(NC3CC3)nc3cc4cc(Cl)c(Cl)cc4cc32)[C@H](O)[C@@H]1O (stereo partly specified)
IC50 (Human alphaherpesvirus 1): 80 µM | IC50 (HFF [4]): 32 µM | IC50 (HFF [2]): 32 µM | IC50 [3]: 55 µM

OC[C@H]1OC(n2cnc3cc4cc(Cl)c(Cl)cc4cc32)[C@H](O)[C@@H]1O (stereo partly specified)
IC50 (Human alphaherpesvirus 1): > 100 µM | IC50 (HFF [4]): > 100 µM | IC90 (HFF [1]): 17 µM | IC50 (HFF [2]): > 100 µM | IC50 [3]: > 100 µM

OC[C@H]1OC(n2c(SCc3ccccc3)nc3nc4cc(Cl)c(Cl)cc4cc32)[C@H](O)[C@@H]1O (stereo partly specified)
IC50 (Human alphaherpesvirus 1): > 100 µM | IC50 (HFF [4]): 20 µM | IC50 (HFF [2]): 4.2 µM | IC50 [3]: 40 µM

CC(C)Nc1nc2cc3cc(Cl)c(Cl)cc3nc2n1C1O[C@H](CO)[C@@H](O)[C@H]1O (stereo partly specified)
IC50 (Human alphaherpesvirus 1): > 100 µM | IC50 (HFF [4]): 32 µM | IC50 (HFF [2]): 32 µM | IC50 [3]: 90 µM

OC[C@H]1OC(n2cnc3cc4cc(Cl)c(Cl)cc4nc32)[C@H](O)[C@@H]1O (stereo partly specified)
IC50 (Human alphaherpesvirus 1): > 100 µM | IC50 (HFF [4]): > 10 µM | IC50 (HFF [2]): > 10 µM | IC50 [3]: > 100 µM

OC[C@H]1OC(n2c(SCc3ccccc3)nc3nc4cc(Cl)c(Cl)cc4nc32)[C@H](O)[C@@H]1O (stereo partly specified)
IC50 (Human alphaherpesvirus 1): 30 µM | IC50 (HFF [4]): 20 µM | IC50 (HFF [2]): 4.2 µM | IC50 [3]: 20 µM

OC[C@H]1OC(n2c(NC3CC3)nc3nc4cc(Cl)c(Cl)cc4nc32)[C@H](O)[C@@H]1O (stereo partly specified)
IC50 (Human alphaherpesvirus 1): > 100 µM | IC50 (HFF [4]): > 100 µM | IC50 (HFF [2]): 32 µM | IC50 [3]: 90 µM

CC(C)Nc1nc2cc3cc(Cl)c(Cl)cc3cc2n1C1O[C@H](CO)[C@@H](O)[C@H]1O (stereo partly specified)
IC50 (Human alphaherpesvirus 1): 80 µM | IC50 (HFF [4]): 32 µM | IC50 (HFF [2]): 32 µM | IC50 [3]: 146 µM

OC[C@H]1OC(n2c(Cl)nc3cc4cc(Cl)c(Cl)cc4nc32)[C@H](O)[C@@H]1O (stereo partly specified)
IC50 (Human alphaherpesvirus 1): 90 µM | IC50 (HFF [4]): 18 µM | IC90 (HFF [1]): 9.2 µM | IC50 (HFF [2]): 18 µM | IC50 [3]: 8 µM

OC[C@H]1OC(n2c(NC3CC3)nc3nc4cc(Cl)c(Cl)cc4cc32)[C@H](O)[C@@H]1O (stereo partly specified)
IC50 (Human alphaherpesvirus 1): > 100 µM | IC50 (HFF [4]): > 100 µM | IC50 (HFF [2]): > 100 µM | IC50 [3]: > 100 µM

OC[C@H]1OC(n2cnc3nc4cc(Cl)c(Cl)cc4cc32)[C@H](O)[C@@H]1O (stereo partly specified)
IC50 (Human alphaherpesvirus 1): > 100 µM | IC50 (HFF [4]): > 100 µM | IC90 (HFF [1]): 85 µM | IC50 (HFF [2]): > 100 µM | IC50 [3]: 85 µM

CC(C)Nc1nc2nc3cc(Cl)c(Cl)cc3nc2n1C1O[C@H](CO)[C@@H](O)[C@H]1O (stereo partly specified)
IC50 (Human alphaherpesvirus 1): 100 µM | IC50 (HFF [4]): 100 µM | IC50 (HFF [2]): 32 µM | IC50 [3]: 70 µM

CC(C)Nc1nc2nc3cc(Cl)c(Cl)cc3cc2n1C1O[C@H](CO)[C@@H](O)[C@H]1O (stereo partly specified)
IC50 (Human alphaherpesvirus 1): > 100 µM | IC50 (HFF [4]): 100 µM | IC50 (HFF [2]): 32 µM | IC50 [3]: 90 µM

OC[C@H]1OC(n2c(NC3CC3)nc3cc4cc(Cl)c(Cl)cc4nc32)[C@H](O)[C@@H]1O (stereo partly specified)
IC50 (Human alphaherpesvirus 1): > 100 µM | IC50 (HFF [4]): > 100 µM | IC50 (HFF [2]): > 100 µM | IC50 [3]: 100 µM

OC[C@H]1OC(n2cnc3nc4cc(Cl)c(Cl)cc4nc32)[C@H](O)[C@@H]1O (stereo partly specified)
IC50 (Human alphaherpesvirus 1): > 100 µM | IC50 (HFF [4]): 45 µM | IC50 (HFF [2]): 32 µM | IC50 [3]: > 100 µM

OC[C@H]1OC(n2c(Cl)nc3cc4cc(Cl)c(Cl)cc4cc32)[C@H](O)[C@@H]1O (stereo partly specified)
IC50 (Human alphaherpesvirus 1): 26 µM | IC50 (HFF [4]): 3.2 µM | IC90 (HFF [1]): 2.3 µM | IC50 (HFF [2]): 2 µM | IC50 [3]: 19 µM

OC[C@H]1OC(n2c(SCc3ccccc3)nc3cc4cc(Cl)c(Cl)cc4cc32)[C@H](O)[C@@H]1O (stereo partly specified)
IC50 (Human alphaherpesvirus 1): > 100 µM | IC50 (HFF [4]): > 100 µM | IC50 (HFF [2]): > 100 µM | IC50 [3]: > 100 µM

OC[C@H]1OC(n2c(Cl)nc3nc4cc(Cl)c(Cl)cc4cc32)[C@H](O)[C@@H]1O (stereo partly specified)
IC50 (Human alphaherpesvirus 1): 70 µM | IC50 (HFF [4]): 21 µM | IC90 (HFF [1]): 45 µM | IC50 (HFF [2]): 2 µM | IC50 [3]: 11 µM

OC[C@H]1OC(n2c(SCc3ccccc3)nc3cc4cc(Cl)c(Cl)cc4nc32)[C@H](O)[C@@H]1O (stereo partly specified)
IC50 (Human alphaherpesvirus 1): > 100 µM | IC50 (HFF [4]): > 10 µM | IC50 (HFF [2]): > 10 µM | IC50 [3]: > 100 µM

OC[C@H]1O[C@@H](n2cnc3cc(Cl)c(Cl)cc32)[C@H](O)[C@@H]1O [DICHLORORIBOBENZIMIDAZOLE]
IC50 (Human alphaherpesvirus 1): 30 µM | IC90 (HFF [1]): 19 µM | IC50 (HFF [2]): 42 µM | IC50 [3]: 36 µM

Nc1nc2c(ncn2COC(CO)CO)c(=O)[nH]1 [GANCICLOVIR]
IC50 (HFF [4]): > 100 µM | IC90 (HFF [1]): 1.6 µM | IC50 [3]: > 100 µM
